Assay [1] in a line: reducers of endogenous Her2 protein level, primary screen, SKBR3 breast tumor cells, AlphaScreen, ATP viability (AID 461;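 active means Her2 level under about 52% in both replicate screens, with viability over 70% of control, limit read from the data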;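 on Her2 level: lower value means less Her2 protein in the cells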;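 on viability: percent of carrier control wells set as 100% viability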). As to conditions: 18-24 h, measured here: SKBR3 viability, ATP luminescence, at 10 µM. In general terms: Alpha assays give light when donor and acceptor beads are brought close together.
Assay [2] has as its target Receptor tyrosine-protein kinase erbB-2 (Homo sapiens) (UniProt P04626). Described as above. The following applies: 18-24 h, at 10 µM, stronger effect = lower value.
Assay [3] is described as follows: SK-BR-3 cell growth inhibitors, pilot screen, 24 h, human (AID 572).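 Further: compound exposure lasted between 18 and 24 h rather than exactly 24 h; 100% = carrier-treated control wells.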 The following applies: SK-BR-3 viability, CellTiter-Glo luminescence, at 10 µM, stronger effect = lower value.
Assay [4] is described as follows: HUVEC growth inhibition – cell-based, human, primary screen (AID 575;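 active means viability at or below 30% in both replicate assays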;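 further: 100% = median of untreated cell wells with 0.1% DMSO on each plate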). The following applies: HUVEC proliferation, CellTiter-Glo luminescence, 72 h; at 10 µM; stronger effect = lower value. The gist of the method:
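system = HUVEC primary cells | amount = 1250 cells/well | buffer or medium = supplemented EBM, 2% fetal bovine serum | dosing = single-point 10 µM, DMSO 0.1% final | times = 72 h compound incubation | detection = CTG luminescence | read-out = % viability relative to median vehicle-well signal on each plate | control set = vehicle and MePR control wells | format = collagen-coated 384-well format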

A short description of assay [5]: growth inhibitors of H69AR lung tumor, primary screen, human, duplicate replicates (AID 580;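 active means viability at or under a set limit in both replicates, limit being median viability minus 3 SD, cut at about 48% in these data, passing the limit was not always enough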;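 further: 100% = mean luminescence of untreated wells and 0% = no signal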). The following applies: H69AR lung tumor cells viability, ATP luminescence, 72 h; at 10 µM; stronger effect = lower value.
A short description of assay [6]: reversal of MRP1-mediated doxorubicin resistance, pilot screen, H69AR cells, doxorubicin co-treatment (AID 601;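 active means viability loss from added drug above about 55%, and viability with drug at most 40%, in both replicates, limit read from the data, passing the limit was not always enough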). The following applies: CellTiter-Glo, 72 h, at 10 µM; for differential viability (reversal): stronger effect = higher value. For orientation: ATP-based viability assays read luminescence as a measure of living cells.
A short description of assay [7]: 384-well plate pilot, post-Golgi transport modulator project, inhibition of yeast transport mutant growth (AID 636; in the data active means inhibition above about 31%). The following applies: absorbance 615 nm, about 18 h, stronger effect = higher value.
A short description of assay [8]: growth suppression of yeast trafficking mutant, preliminary HTS, modulators of trafficking downstream of Golgi apparatus project, 1536-format plate, OD 615 nm (AID 637; in the data active means inhibition above about 30%). The following applies: yeast transport mutant growth, absorbance 615 nm, 18 h; stronger effect = higher value.
Where [9] appears, read: H69AR cells + 2 uM doxorubicin, measured here: viability with 2 uM doxorubicin, stronger effect = lower value.
Where [10] appears, read: H69AR cells, compound alone cytotoxicity.

Active and inactive are the calls of the source.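 How the source made its calls, unless noted: active means viability at or below 10% of carrier control in both of two separate runs; inconclusive means viability at or below 10% in only one of the two runs; inactive means the rest.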

Receptor tyrosine-protein kinase erbB-2 (Homo sapiens), sequence (P04626 whole entry, looked up): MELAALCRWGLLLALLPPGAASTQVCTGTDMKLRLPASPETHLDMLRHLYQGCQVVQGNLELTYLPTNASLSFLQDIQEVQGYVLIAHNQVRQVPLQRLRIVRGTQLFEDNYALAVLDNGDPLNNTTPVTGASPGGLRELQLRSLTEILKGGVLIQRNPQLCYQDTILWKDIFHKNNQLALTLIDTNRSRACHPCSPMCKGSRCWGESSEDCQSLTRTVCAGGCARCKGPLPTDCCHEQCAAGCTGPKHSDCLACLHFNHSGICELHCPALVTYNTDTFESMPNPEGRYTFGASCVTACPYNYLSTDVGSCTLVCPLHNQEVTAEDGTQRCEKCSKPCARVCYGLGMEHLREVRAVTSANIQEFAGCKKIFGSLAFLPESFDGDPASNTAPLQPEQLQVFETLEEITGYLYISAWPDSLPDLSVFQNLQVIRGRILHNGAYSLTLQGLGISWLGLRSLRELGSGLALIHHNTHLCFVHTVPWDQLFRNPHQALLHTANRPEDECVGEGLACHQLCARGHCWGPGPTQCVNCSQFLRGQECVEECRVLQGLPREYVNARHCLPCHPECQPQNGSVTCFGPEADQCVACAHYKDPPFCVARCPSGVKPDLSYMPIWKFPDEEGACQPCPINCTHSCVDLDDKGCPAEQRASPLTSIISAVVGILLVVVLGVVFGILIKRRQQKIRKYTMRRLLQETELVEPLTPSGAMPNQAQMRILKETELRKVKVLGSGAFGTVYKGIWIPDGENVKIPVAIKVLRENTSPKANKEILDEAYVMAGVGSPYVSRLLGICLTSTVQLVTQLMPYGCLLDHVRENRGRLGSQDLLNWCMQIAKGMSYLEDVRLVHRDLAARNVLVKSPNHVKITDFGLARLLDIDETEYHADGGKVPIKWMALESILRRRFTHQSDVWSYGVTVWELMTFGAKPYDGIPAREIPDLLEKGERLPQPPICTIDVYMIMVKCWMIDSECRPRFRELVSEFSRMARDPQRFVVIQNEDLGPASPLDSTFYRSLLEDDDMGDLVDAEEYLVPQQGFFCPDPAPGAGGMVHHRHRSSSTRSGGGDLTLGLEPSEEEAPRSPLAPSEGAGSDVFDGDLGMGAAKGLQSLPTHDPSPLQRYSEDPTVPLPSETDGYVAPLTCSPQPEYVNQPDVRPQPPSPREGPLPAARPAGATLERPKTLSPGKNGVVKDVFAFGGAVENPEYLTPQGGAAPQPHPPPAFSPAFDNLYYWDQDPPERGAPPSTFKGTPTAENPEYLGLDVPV

Take `CCCCn1c(SCC(=O)Nc2ccc(OC)cc2)nc2ccc(N3CCOCC3)cc2c1=O`: the viability in assay [1] was 94.5%; in assay [3], 94.5% (inactive); in assay [4], 72.4% (inactive); in assay [5] it was 89.6% (inactive); in assay [6] (setting [9]), 89%; in assay [6] (setting [10]) it was 89.6%. Also, the Her2 level in assay [2] was 86% (inactive). Further, the differential viability (reversal) in assay [6] (H69AR cells + 2 uM doxorubicin) was 0.605% (inactive). Besides, the inhibition in assay [7] is -2.8% (inactive); in assay [8], 0.16% (inactive).

Take `COCCN(CC(=O)NC1CCCCC1)C(=O)CSc1nc2ccccc2o1`: the viability in assay [1] is 98%; in assay [3], 98% (inactive); in assay [4], 90.8% (inactive); in assay [5], 97.6% (inactive); in assay [6] (setting [9]) it was 93.5%; in assay [6] (setting [10]) it was 97.6%. In addition, the Her2 level in assay [2] is 96% (inactive). For the same compound, the differential viability (reversal) in assay [6] (H69AR cells + 2 uM doxorubicin) was 4.13% (inactive). Also, the inhibition in assay [7] is -0.39% (inactive); in assay [8], -5.24% (inactive).

Consider `Cc1noc(C)c1S(=O)(=O)N1CCCC(C(=O)NCCc2ccc(Cl)cc2)C1` (stereo not given), for which the viability is 89% in assay [1]; 89% (inactive) in assay [3]; 98.1% (inactive) in assay [4]; 97.1% (inactive) in assay [5]; 91.7% in assay [6] (setting [9]); 97.1% in assay [6] (setting [10]). For the same compound, the Her2 level in assay [2] was 82% (inactive). Further, the differential viability (reversal) in assay [6] (H69AR cells + 2 uM doxorubicin) was 5.35% (inactive). The inhibition in assay [7] is -5.34% (inactive); in assay [8], 4.76% (inactive).

For `CCC(=O)Nc1c(C#N)c2nc3ccccc3nc2n1-c1ccccc1C`, the viability in assay [1] is 95%; in assay [3], 95% (inactive); in assay [4], 99.2% (inactive); in assay [5] it was 87.5% (inactive); in assay [6] (setting [9]), 91%; in assay [6] (setting [10]) it was 87.5%. The Her2 level in assay [2] was 82.5% (inactive). Moreover, the differential viability (reversal) in assay [6] (H69AR cells + 2 uM doxorubicin) is -3.52% (inactive). Besides, the inhibition in assay [7] is -5.2% (inactive); in assay [8], 8.85% (inactive).

For `O=C(NCc1cccnc1)c1ccccc1Br`, the viability in assay [1] is 110%; in assay [3], 110% (inactive); in assay [4], 115% (inactive); in assay [5], 95.1% (inactive); in assay [6] (setting [9]), 94.2%; in assay [6] (setting [10]) it was 95.1%. In addition, in assay [2], the Her2 level is 98.5% (inactive). The differential viability (reversal) in assay [6] (H69AR cells + 2 uM doxorubicin) was 0.945% (inactive). In addition, the inhibition is -5.87% (inactive) in assay [7] and -2.42% (inactive) in assay [8].

As for `N#CCSc1nc2c(c(C3CC=CCC3)c1C#N)CCC2` (stereo not given), the viability in assay [1] is 88.5%; in assay [3], 88.5% (inactive); in assay [4], 63.4% (inactive); in assay [5], 100% (inactive); in assay [6] (setting [9]) it was 87.2%; in assay [6] (setting [10]) it was 100%. Besides, the Her2 level in assay [2] was 81.5% (inactive). For the same compound, the differential viability (reversal) in assay [6] (H69AR cells + 2 uM doxorubicin) was 12.8% (inactive). The inhibition in assay [7] is -3.07% (inactive); in assay [8], -1.94% (inactive).

For the compound `Nc1nnn(Cc2ccccc2)n1`, the viability in assay [1] is 93.5%; in assay [3], 93.5% (inactive); in assay [4] it was 100% (inactive); in assay [5], 119% (inactive); in assay [6] (setting [9]), 97.3%; in assay [6] (setting [10]), 119%. Also, the Her2 level in assay [2] was 92% (inactive). For the same compound, in assay [6] (H69AR cells + 2 uM doxorubicin), the differential viability (reversal) is 22.1% (inactive). For the same compound, the results for the inhibition in assay [7] and in assay [8] were -5.21% (inactive) and -6.98% (inactive), respectively.

Regarding `CCN1CCN(c2ncnc3c2oc2nc(C)c4c(c23)CC(C)(C)OC4)CC1`, the viability is 91.5% in assay [1]; 91.5% (inactive) in assay [3]; 98.3% (inactive) in assay [4]; 97% (inactive) in assay [5]; 98.1% in assay [6] (setting [9]); 97% in assay [6] (setting [10]). In assay [2], the Her2 level was 122% (inactive). The differential viability (reversal) in assay [6] (H69AR cells + 2 uM doxorubicin) is -1.16% (inactive). Besides, the inhibition in assay [7] was -0.78% (inactive); in assay [8] it was -3.17% (inactive).

Turning to `Cc1cc(Nc2ccccc2N2CCOCC2)n2ncnc2n1`, the viability in assay [1] is 94.5%; in assay [3], 94.5% (inactive); in assay [4] it was 88% (inactive); in assay [5], 97.1% (inactive); in assay [6] (setting [9]) it was 97.8%; in assay [6] (setting [10]), 97.1%. Besides, in assay [2], the Her2 level was 96% (inactive). Also, the differential viability (reversal) in assay [6] (H69AR cells + 2 uM doxorubicin) was -0.715% (inactive). Moreover, the inhibition was -2.43% (inactive) in assay [7] and 4.6% (inactive) in assay [8].

Consider `O=C(Nc1ccc2c(c1)OCO2)c1cncc(Br)c1`, for which the viability was 108% in assay [1]; 108% (inactive) in assay [3]; 82% (inactive) in assay [4]; 92.6% (inactive) in assay [5]; 90.5% in assay [6] (setting [9]); 92.6% in assay [6] (setting [10]). Moreover, the Her2 level in assay [2] is 77% (inactive). Also, in assay [6] (H69AR cells + 2 uM doxorubicin), the differential viability (reversal) is 2.14% (inactive). The inhibition was -4.27% (inactive) in assay [7] and 5.25% (inactive) in assay [8].

For `N#Cc1c(N)c(C(=O)c2ccccc2)n2c1CCCC2`, the viability is 103% in assay [1]; 103% (inactive) in assay [3]; 97.7% (inactive) in assay [4]; 93.1% (inactive) in assay [5]; 99.2% in assay [6] (setting [9]); 93.1% in assay [6] (setting [10]). In assay [2], the Her2 level was 71% (inactive). Further, the differential viability (reversal) in assay [6] (H69AR cells + 2 uM doxorubicin) was -6.13% (inactive). In addition, the inhibition in assay [7] is -8.92% (inactive); in assay [8], -0.66% (inactive).

Consider `COC(=O)c1c(N)n(-c2cc(OC)cc(OC)c2)c2nc3ccccc3nc12`, for which the viability is 85.5% in assay [1]; 85.5% (inactive) in assay [3]; 61.7% (inactive) in assay [4]; 101% (inactive) in assay [5]; 90.5% in assay [6] (setting [9]); 101% in assay [6] (setting [10]). The Her2 level in assay [2] is 93% (inactive). For the same compound, the differential viability (reversal) in assay [6] (H69AR cells + 2 uM doxorubicin) is 10.6% (inactive). For the same compound, the inhibition was -6.35% (inactive) in assay [7] and 3.83% (inactive) in assay [8].

Regarding `CC(NS(=O)(=O)c1ccc(F)cc1)C(c1cccs1)N1CCN(C)CC1` (stereo not given), the viability in assay [1] was 118%; in assay [3] it was 118% (inactive); in assay [4], 87.9% (inactive); in assay [5] it was 96.7% (inactive); in assay [6] (setting [9]), 82.3%; in assay [6] (setting [10]) it was 96.7%. Besides, the Her2 level in assay [2] was 133% (inactive). Also, the differential viability (reversal) in assay [6] (H69AR cells + 2 uM doxorubicin) is 14.4% (inactive). Moreover, the inhibition is -3.29% (inactive) in assay [7] and -5.67% (inactive) in assay [8].

`COc1ccccc1N1CCN(C(=O)CSc2nc(-c3ccccc3)cc(=O)[nH]2)CC1`: the viability was 87.5% in assay [1]; 87.5% (inactive) in assay [3]; 80.8% (inactive) in assay [4]; 88.1% (inactive) in assay [5]; 89.8% in assay [6] (setting [9]); 88.1% in assay [6] (setting [10]). Also, the Her2 level in assay [2] was 124% (inactive). Besides, in assay [6] (H69AR cells + 2 uM doxorubicin), the differential viability (reversal) is -1.75% (inactive). The inhibition in assay [7] was -3.16% (inactive); in assay [8] it was -6.83% (inactive).

As a reminder, the viability is a read-out of living cells in per cent, often relative to untreated cells. The inhibition is the relative decrease from the control value, in per cent.

The values are drawn from PubChem BioAssay.
